ChEMBL document CHEMBL1147200, “Synthesis, structural characterization, and in vitro antitumor activity of novel N-(6-chloro-1,1-dioxo-1,4,2-benzodithiazin-3-yl)arylsulfonamides” (2007)

Tests used:
Assay type in all cases: functional
[1] = tested on: DAN-G; test: Cytotoxicity against human DANG cells after 96 hrs
Summary of the method: (§1)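 Cells plated in 96-well format, left 24 h, then given compound continuously for 96 h. Growth read by staining attached viable cells with crystal violet, washing, redissolving bound dye in 70% ethanol and reading OD at 570 nm. GI50 computed from dose–response data of 5 to 7 independent experiments.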

[2] = tested on: 5637; test: Cytotoxicity against human 5637 cells after 96 hrs; settings: Homo sapiens, 5637, 96 h; summary of the method: as §1
[3] = tested on: A-427; test: Cytotoxicity against human A427 cells after 96 hrs; settings: A-427, 96 h; summary of the method: as §1
[4] = Cytotoxicity against human LCLC103H cells after 96 hrs; settings: LCLC-103H; summary of the method: as §1
[5] = tested on: MCF7; test: Cytotoxicity against human MCF7 cells after 96 hrs; settings: MCF7, 96 h; summary of the method: as §1
[6] = tested on: RT-4; test: Cytotoxicity against human RT4 cells after 96 hrs; settings: RT-4, 96 h; summary of the method: as §1

Structure (SMILES) | GI50 [1] [µM] | GI50 [2] [µM] | GI50 [3] [µM] | GI50 [4] [µM] | GI50 [5] [µM] | GI50 [6] [µM]
O=C(Oc1cccc2cccnc12)c1cc2c(cc1Cl)SC(N(c1ccc(F)cc1)S(=O)(=O)c1ccc(Cl)cc1)=NS2(=O)=O | 9.3 | 6.2 | 3.1 | 4.6 | 3.2 | > 20
COC(=O)c1cc2c(cc1Cl)SC(N(N(C)C)S(=O)(=O)c1ccc(Br)s1)=NS2(=O)=O | 23.7 | 13.7 | 12 | 19.1 | 10.9 | 18.5
CCOC(=O)c1cc2c(cc1Cl)SC(N(c1ccccc1)S(=O)(=O)c1ccc(Cl)cc1)=NS2(=O)=O | 14.8 | 14.3 | 11.7 | > 20 | 9.8 | > 20
CCOC(=O)c1cc2c(cc1Cl)SC(N(c1ccc(OC)cc1)S(=O)(=O)c1ccc(Cl)cc1)=NS2(=O)=O | 12.3 | 11.9 | 11.2 | 19.3 | 8.1 | 23.1
CCOC(=O)c1cc2c(cc1Cl)SC(N(c1ccc(OC)cc1)S(=O)(=O)c1ccccc1)=NS2(=O)=O | 7.6 | 6.5 | 7 | 9.3 | 4.9 | 16.8
CCOC(=O)c1cc2c(cc1Cl)SC(N(c1ccc(F)cc1)S(=O)(=O)c1ccc(OC)cc1)=NS2(=O)=O | 12 | 12.1 | 8.4 | 17.5 | 5.8 | 19
Cc1cc2c(cc1Cl)SC(N(c1ccc(Cl)cc1)S(=O)(=O)c1ccccc1)=NS2(=O)=O | 9.9 | 9.6 | 9.2 | 12.4 | 8.1 | 22
Cc1cc2c(cc1Cl)SC(N(N(C)C)S(=O)(=O)c1ccc(Cl)cc1)=NS2(=O)=O | 23.5 | 19.2 | 15.6 | > 20 | 12.3 | > 20
COC(=O)c1cc2c(cc1Cl)SC(N(N(C)C)S(=O)(=O)c1ccc(Cl)cc1)=NS2(=O)=O | 18.7 | 12.6 | 10.2 | 19.6 | 8.7 | 18.5
CCOC(=O)c1cc2c(cc1Cl)SC(N(c1ccc(OC)cc1)S(=O)(=O)c1ccc(Cl)cc1Cl)=NS2(=O)=O | 3.1 | 2.3 | 4.1 | 2.8 | 2.4 | 6.3
Cc1cc2c(cc1Cl)SC(N(c1ccccc1Cl)S(=O)(=O)c1ccc(Br)s1)=NS2(=O)=O | 9.4 | 7.5 | 8.2 | 11.9 | 6.5 | 28.6
O=C(Oc1cccc2cccnc12)c1cc2c(cc1Cl)SC(N(c1ccc(F)cc1)S(=O)(=O)c1ccc(Br)s1)=NS2(=O)=O | 8.2 | 5.1 | 3.4 | 5.3 | 3.2 | > 20
